In ChEMBL document CHEMBL5257161, “Mycobacterium tuberculosis CitA activity is modulated by cysteine oxidation and pyruvate binding” (RSC Med Chem, 2023):

Columns and labels:
[1] = substrate: O=C(O)CC(=O)C(=O)O; test: Binding affinity to Mycobacterium tuberculosis wild type CitA expressed in Escherichia coli cells assessed as Kcat/Km by Michaelis-Menten analysis
How it was run: (§1)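 His-tagged CitA (wild type or variant) was expressed in E. coli, purified by cobalt affinity and size exclusion, then dialysed against 20 mM Tris pH 8.0. Activity was measured by DTNB (300 μM) thiol detection of released CoA at 412 nm, with OAA and AcCoA substrates and 10 nM enzyme, in 50 mM Tris pH 8.0 at 25 °C. A no-enzyme control was run. Triplicate runs were fitted to Michaelis–Menten.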

[2] = substrate: O=C(O)CC(=O)C(=O)O; test: Binding affinity to Mycobacterium tuberculosis wild type CitA expressed in Escherichia coli cells assessed as Vmax by Michaelis-Menten analysis; how it was run: as §1
[3] = substrate: O=C(O)CC(=O)C(=O)O; test: Binding affinity to Mycobacterium tuberculosis wild type CitA expressed in Escherichia coli cells assessed as apparent Km by Michaelis-Menten analysis; how it was run: as §1
[4] = substrate: O=C(O)CC(=O)C(=O)O; test: Binding affinity to Mycobacterium tuberculosis wild type CitA expressed in Escherichia coli cells assessed as catalytic constant by Michaelis-Menten analysis; how it was run: as §1

B1: Putative citrate synthase 2 (Mycobacterium tuberculosis), P9WPD3 (protein)
chain: MTVVPENFVPGLDGVVAFTTEIAEPDKDGGALRYRGVDIEDLVSQRVTFGDVWALLVDGNFGSGLPPAEPFPLPIHSGDVRVDVQAGLAMLAPIWGYAPLLDIDDATARQQLARASVMALSYVAQSARGIYQPAVPQRIIDECSTVTARFMTRWQGEPDPRHIEAIDAYWVSAAEHGMNASTFTARVIASTGADVAAALSGAIGAMSGPLHGGAPARVLPMLDEVERAGDARSVVKGILDRGEKLMGFGHRVYRAEDPRARVLRAAAERLGAPRYEVAVAVEQAALSELRERRPDRAIETNVEFWAAVVLDFARVPANMMPAMFTCGRTAGWCAHILEQKRLGKLVRPSAIYVGPGPRSPESVDGWERVLTTA
What does the source list for B1?
kcat/Km [1]: 24 min⁻¹ µM⁻¹; Vmax [2]: 3.4 µM/min; Km [3]: 14.3 µM; kcat [4]: 340 min⁻¹
